Calls of active or inactive are those of the source. The rule behind the calls is not given here.
Columns and labels:
[1] = system: Rattus norvegicus; experiment: Antihypertensive activity in spontaneous hypertensive rat model assessed as decrease in blood pressure at 100 mg/kg, po administered for 2 to 4 days measured on day 2 to day 4; assay type: functional
How it was run: (§1)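 SHR, 4–6 per drug, were dosed daily by gavage for 2 or 4 consecutive days in 3% cornstarch, 5% PEG-400 and 1 drop Tween 80 per mL. After 1 h acclimation, systolic pressure was read by tail-cuff (inflated to 250 mmHg, then lowered; pulse reemergence), at least three readings, at 1, 2, 3 and 24 h post-dose. The peak fall is scored: +, <20 mm up to >80 mm.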

[2] = system: Canis familiaris; experiment: Toxicity in unanesthetized renal hypertensive Mongrel dog model assessed as emesis at 60 mg/kg, po qd measured on day 1 to 4; assay type: organism-based, Canis lupus familiaris; design: dose 60 mg/kg, route oral; details: in vivo
[3] = system: Squirrel monkey; experiment: Toxicity in normotensive squirrel monkey model assessed as emesis at 30 mg/kg, po qd measured on day 1; assay type: organism-based, Saimiri sciureus; design: dose 30 mg/kg, route oral; details: in vivo
[4] = system: Canis familiaris; experiment: Toxicity in unanesthetized renal hypertensive Mongrel dog model assessed as change in heart rate at 60 mg/kg, po qd measured on day 1; assay type: organism-based, Canis lupus familiaris; design: dose 60 mg/kg, route oral; details: in vivo
How it was run: (§2)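 Conscious renal hypertensive dogs. Blood pressure recorded through a hypodermic needle and tubing to a pressure transducer; heart rate counted by hand. Solid drug given orally once daily in gelatin capsule. Pressures read at 1.5, 3, 6 and 24 h after each dose; maximum changes in pressure and heart rate over each daily session reported.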

[5] = system: Canis familiaris; experiment: Toxicity in unanesthetized renal hypertensive Mongrel dog model assessed as change in heart rate at 60 mg/kg, po qd measured on day 3; assay type: organism-based, Canis lupus familiaris; design: dose 60 mg/kg, route oral; details: in vivo; how it was run: as §2
[6] = system: Canis familiaris; experiment: Antihypertensive activity in unanesthetized renal hypertensive Mongrel dog model assessed as change in mean blood pressure at 60 mg/kg, po qd measured on day 3; assay type: functional, Canis lupus familiaris; how it was run: as §2
[7] = system: Squirrel monkey; experiment: Antihypertensive activity in normotensive squirrel monkey model assessed as decrease in systolic blood pressure at 100 mg/kg, po qd measured on day 2 by sphygmomanometry; assay type: functional, Saimiri sciureus, Artery
How it was run: (§3)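 Restrained squirrel monkeys of either sex with tails warmed by infrared lamp. Systolic pressure was measured indirectly with a tail-base occlusion cuff and pulse transducer. Doses were given daily by gavage as a suspension in 3% cornstarch, 5% PEG-400 and 1 drop Tween 80 per 10 mL. Readings were taken 1.5, 3, 5 and 24 h post-dose. Values are the peak change after each dose, analysed by paired t test.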

[8] = system: Canis familiaris; experiment: Toxicity in unanesthetized renal hypertensive Mongrel dog model assessed as change in heart rate at 60 mg/kg, po qd measured on day 2; assay type: organism-based, Canis lupus familiaris; design: dose 60 mg/kg, route oral; details: in vivo; how it was run: as §2
[9] = system: Canis familiaris; experiment: Antihypertensive activity in unanesthetized renal hypertensive Mongrel dog model assessed as change in mean blood pressure at 60 mg/kg, po qd measured on day 1; assay type: functional, Canis lupus familiaris; how it was run: as §2
[10] = system: Squirrel monkey; experiment: Antihypertensive activity in normotensive squirrel monkey model assessed as decrease in systolic blood pressure at 30 mg/kg, po qd measured on day 1 by sphygmomanometry; assay type: functional, Saimiri sciureus, Artery
How it was run: (§4)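 Squirrel monkeys of either sex restrained in primate chairs, tails warmed by infrared lamp. Systolic pressure taken indirectly by tail-base occlusion cuff with pulse transducer; heart rate counted by hand from the pressure trace. Daily gavage of a suspension in 3% cornstarch, 5% PEG-400 and 1 drop Tween 80 per 10 mL. Read at 1.5, 3, 5 and 24 h; peak change per dose; paired t test.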

[11] = system: Squirrel monkey; experiment: Toxicity in normotensive squirrel monkey model assessed as change in heart rate at 100 mg/kg, po qd measured on day 2; assay type: organism-based, Saimiri sciureus; design: dose 100 mg/kg, route oral; details: in vivo
How it was run: (§5)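 Heart rate in restrained, tail-warmed squirrel monkeys was counted manually from the tail-cuff pressure record. Daily gavage used a suspension in 3% cornstarch, 5% PEG-400 and 1 drop Tween 80 per 10 mL. Monitoring was at 1.5, 3, 5 and 24 h after each dose, and the peak change per administration is reported. Paired t test.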

[12] = system: Canis familiaris; experiment: Antihypertensive activity in unanesthetized renal hypertensive Mongrel dog model assessed as change in mean blood pressure at 60 mg/kg, po qd measured on day 2; assay type: functional, Canis lupus familiaris; how it was run: as §2
[13] = system: Squirrel monkey; experiment: Toxicity in normotensive squirrel monkey model assessed as change in heart rate at 30 mg/kg, po qd measured on day 1; assay type: organism-based, Saimiri sciureus; design: dose 30 mg/kg, route oral; details: in vivo; how it was run: as §4
[14] = system: Squirrel monkey; experiment: Toxicity in normotensive squirrel monkey model assessed as emesis at 100 mg/kg, po qd measured on day 2; assay type: organism-based, Saimiri sciureus; design: dose 100 mg/kg, route oral; details: in vivo
[15] = system: Canis familiaris; experiment: Toxicity in unanesthetized renal hypertensive Mongrel dog model assessed as change in heart rate at 30 mg/kg, po qd measured on day 3; assay type: organism-based, Canis lupus familiaris; design: dose 30 mg/kg, route oral; details: in vivo
How it was run: (§6)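 Heart rate in unanesthetized renal hypertensive dogs was counted manually from the transducer-recorded arterial pressure trace. Oral dosing was once daily as solid in a gelatin capsule. Readings were at 1.5, 3, 6 and 24 h post-dose, and the maximum change per daily session is reported.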

[16] = system: Canis familiaris; experiment: Antihypertensive activity in unanesthetized renal hypertensive Mongrel dog model assessed as change in mean blood pressure at 30 mg/kg, po qd measured on day 2; assay type: functional, Canis lupus familiaris
How it was run: (§7)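 Unanesthetized renal hypertensive dogs. Arterial pressure was recorded via a hypodermic needle and polyethylene tubing to a pressure transducer. Drug was given orally once daily as solid in a gelatin capsule. Pressure was determined 1.5, 3, 6 and 24 h after each dose, and the maximum change over each daily monitored session is reported.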

[17] = system: Rattus norvegicus; experiment: Toxicity in spontaneous hypertensive rat model assessed as bradycardia at 200 mg/kg, po administered for 2 to 4 days; assay type: organism-based; design: dose 200 mg/kg, route oral; details: in vivo
How it was run: (§8)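 Heart rate in SHR was counted from tail-cuff pressure pulses after 1 h acclimation. Rats (4–6 per drug) were gavaged daily for 2 or 4 days at 100 mg/kg (sometimes 200 mg/kg) in 3% cornstarch, 5% PEG-400 and 1 drop Tween 80 per mL. Recordings were at 1, 2, 3 and 24 h after each dose.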

[18] = system: Squirrel monkey; experiment: Antihypertensive activity in normotensive squirrel monkey model assessed as decrease in systolic blood pressure at 100 mg/kg, po qd measured on day 3 by sphygmomanometry; assay type: functional, Saimiri sciureus, Artery; how it was run: as §3
[19] = system: Canis familiaris; experiment: Toxicity in unanesthetized renal hypertensive Mongrel dog model assessed as emesis at 30 mg/kg, po qd measured on day 1 to 4; assay type: organism-based, Canis lupus familiaris; design: dose 30 mg/kg, route oral; details: in vivo
[20] = system: Canis familiaris; experiment: Toxicity in unanesthetized renal hypertensive Mongrel dog model assessed as change in heart rate at 30 mg/kg, po qd measured on day 1; assay type: organism-based, Canis lupus familiaris; design: dose 30 mg/kg, route oral; details: in vivo; how it was run: as §6
[21] = system: Squirrel monkey; experiment: Toxicity in normotensive squirrel monkey model assessed as change in heart rate at 100 mg/kg, po qd measured on day 3; assay type: organism-based, Saimiri sciureus; design: dose 100 mg/kg, route oral; details: in vivo; how it was run: as §5
[22] = system: Canis familiaris; experiment: Antihypertensive activity in unanesthetized renal hypertensive Mongrel dog model assessed as change in mean blood pressure at 30 mg/kg, po qd measured on day 1; assay type: functional, Canis lupus familiaris; how it was run: as §7
[23] = system: Rattus norvegicus; experiment: Antihypertensive activity in spontaneous hypertensive rat model assessed as decrease in blood pressure at 200 mg/kg, po administered for 2 to 4 days measured on day 2 to day 4; assay type: functional; how it was run: as §1
[24] = system: Squirrel monkey; experiment: Toxicity in normotensive squirrel monkey model assessed as change in heart rate at 100 mg/kg, po qd measured on day 1; assay type: organism-based, Saimiri sciureus; design: dose 100 mg/kg, route oral; details: in vivo; how it was run: as §5
[25] = system: Squirrel monkey; experiment: Toxicity in normotensive squirrel monkey model at 100 mg/kg, po qd measured on day 3; assay type: organism-based, Saimiri sciureus; design: dose 100 mg/kg, route oral; details: in vivo
[26] = system: Squirrel monkey; experiment: Antihypertensive activity in normotensive squirrel monkey model assessed as decrease in systolic blood pressure at 100 mg/kg, po qd measured on day 1 by sphygmomanometry; assay type: functional, Saimiri sciureus, Artery; how it was run: as §3
[27] = system: Canis familiaris; experiment: Toxicity in unanesthetized renal hypertensive Mongrel dog model assessed as change in heart rate at 30 mg/kg, po qd measured on day 2; assay type: organism-based, Canis lupus familiaris; design: dose 30 mg/kg, route oral; details: in vivo; how it was run: as §6
[28] = system: Canis familiaris; experiment: Antihypertensive activity in unanesthetized renal hypertensive Mongrel dog model assessed as change in mean blood pressure at 30 mg/kg, po qd measured on day 3; assay type: functional, Canis lupus familiaris; how it was run: as §7
[29] = system: Rattus norvegicus; experiment: Toxicity in spontaneous hypertensive rat model at 100 mg/kg, po administered for 2 to 4 days; assay type: organism-based; design: dose 100 mg/kg, route oral; details: in vivo
[30] = system: Rattus norvegicus; experiment: Toxicity in spontaneous hypertensive rat model assessed as effect on heart rate at 100 mg/kg, po administered for 2 to 4 days; assay type: organism-based; design: dose 100 mg/kg, route oral; details: in vivo; how it was run: as §8
[31] = system: Rattus norvegicus; experiment: Antihypertensive activity in spontaneous hypertensive rat model assessed as decrease in blood pressure at 30 mg/kg, po administered for 2 to 4 days measured on day 2 to day 4; assay type: functional

SMILES	Activity [1]	also measured
O=C(O)c1ccc(SCc2cccc(F)c2)cn1	>20 mmHg	–
COc1ccc(C[S+]([O-])c2ccc(C(=O)O)nc2)cc1 (stereo unspecified)	>20 mmHg	–
O=C([O-])c1ccc([S+]([O-])CCCc2ccccc2)cn1.[Na+] (stereo unspecified)	<20 mmHg	–
O=C(O)c1ccc(SCCCCl)cn1	>20 mmHg	–
Cc1cccc(CSc2ccc(C(=O)O)nc2)c1	<20 mmHg	–
O=C([O-])c1ccc(SCc2ccc(Cl)c(Cl)c2)cn1.[Na+]	<20 mmHg	–
CC(Sc1ccc(C(=O)O)nc1)c1cccc(Cl)c1 (stereo unspecified)	<20 mmHg	–
O=C([O-])c1ccc([S+]([O-])Cc2cccc(Br)c2)cn1.[Na+] (stereo unspecified)	>20 mmHg	–
O=C(O)c1ccc(Sc2cccc(Cl)c2)cn1	>20 mmHg	–
O=C(O)c1ccc([S+]([O-])Cc2ccc(Cl)cc2)cn1 (stereo unspecified)	>20 mmHg	–
CCCCc1ccc(C(=O)O)nc1 [FUSARIC ACID]	>60 mmHg	Activity [2]: Toxic; Activity [3]: Non-toxic; Activity [4]: 32 bpm; Activity [5]: 33 bpm; Activity [6]: -30 mmHg; Activity [7]: -53 mmHg; Activity [8]: 35 bpm; Activity [9]: -50 mmHg; Activity [10]: -28 mmHg; Activity [11]: 10 bpm; Activity [12]: -45 mmHg; Activity [13]: -20 bpm; Activity [14]: Non-toxic
O=C(O)c1ccc(SCc2cccc(C(F)(F)F)c2)cn1	>40 mmHg	Activity [15]: -12 bpm; Activity [16]: 22 mmHg; Activity [17]: Toxic; Activity [18]: -25 mmHg; Activity [19]: Non-toxic; Activity [20]: 5 bpm; Activity [7]: -25 mmHg; Activity [21]: -20 bpm; Activity [11]: -26 bpm; Activity [22]: 12 mmHg; Activity [23]: >80 mmHg; Activity [24]: -40 bpm; Activity [25]: Toxic; Activity [26]: -27 mmHg; Activity [27]: 9 bpm; Activity [28]: 24 mmHg
O=C(O)c1ccc(SCCc2ccccc2)cn1	–	Activity [29]: Toxic
O=C(O)c1ccc(SCCCc2ccccc2)cn1	>20 mmHg	–
O=C(O)c1ccc(SCc2ccccc2Cl)cn1	<20 mmHg	–
O=C([O-])c1ccc(SCc2ccc(Br)cc2)cn1.[Na+]	>40 mmHg	–
O=C(O)c1ccc([S+]([O-])c2ccc(Cl)cc2)cn1 (stereo unspecified)	<20 mmHg	–
Cc1ccc(CSc2ccc(C(=O)[O-])nc2)cc1.[Na+]	<20 mmHg	–

SMILES	Activity [1]	also measured
CCCC(Sc1ccc(C(=O)O)nc1)c1cccc(C(F)(F)F)c1 (stereo unspecified)	>20 mmHg	–
N#Cc1cccc(CSc2ccc(C(=O)[O-])nc2)c1.[Na+]	>20 mmHg	–
CC(c1cccc(C(F)(F)F)c1)[S+]([O-])c1ccc(C(=O)O)nc1 (stereo unspecified)	>20 mmHg	–
O=C(O)c1ccc(SCc2ccc(Cl)cc2)cn1	>40 mmHg	–
O=C([O-])c1ccc(S(=O)(=O)Cc2cccc(C(F)(F)F)c2)cn1.[Na+]	<20 mmHg	–
O=C(O)c1ccc(SCc2cccc(Cl)c2)cn1	>40 mmHg	–
COc1ccc(CSc2ccc(C(=O)[O-])nc2)cc1.[Na+]	<20 mmHg	–
O=C([O-])c1ccc(SCc2c(Cl)cccc2Cl)cn1.[Na+]	<20 mmHg	–
O=C([O-])c1ccc([S+]([O-])Cc2ccc(Cl)cc2Cl)cn1.[Na+] (stereo unspecified)	>20 mmHg	–
O=C([O-])c1ccc(SCc2cccc(Br)c2)cn1.[Na+]	>60 mmHg	–
CC(Sc1ccc(C(=O)O)nc1)c1cccc(C(F)(F)F)c1 (stereo unspecified)	>40 mmHg	–
CCCCSc1ccc(C(=O)O)nc1	>20 mmHg	Activity [30]: Non-toxic
O=C([O-])c1ccc(SCc2ccc(F)cc2)cn1.[Na+]	>20 mmHg	–
O=C(O)c1ccc(SCc2ccccc2)cn1	>40 mmHg	–
O=C([O-])c1ccc(Sc2ccc(Cl)cc2)cn1.[Na+]	–	Activity [31]: <20 mmHg; Activity [29]: Toxic
CCCCS(=O)(=O)c1ccc(C(=O)O)nc1	inactive	–
COc1cccc(C[S+]([O-])c2ccc(C(=O)O)nc2)c1 (stereo unspecified)	<20 mmHg	–
